Reference: ChEMBL document CHEMBL1153486, “Discovery of a class of potent gap-junction modifiers as novel antiarrhythmic agents” (Bioorg Med Chem Lett, 2009)
Blank lines part the entries; values can stand above or below the molecule they belong to. Calls of active or inactive are those of the source. No cut-off for these calls is given here.

Legend:
[1] = target: Voltage-gated inwardly rectifying potassium channel KCNH2 (Homo sapiens, UniProt Q12809); assay: Inhibition of human ERG
[2] = Half life in CD1 mouse at 5 mg/kg, po; details: in vivo
[3] = Tmax in dog at 7.8 mg/kg, po; format: ADME, organism-based, Canis lupus familiaris; parameters: dose 7.8 mg/kg, route oral; details: in vivo
[4] = Oral bioavailability in dog at 7.8 mg/kg; format: ADME, organism-based, Canis lupus familiaris; details: in vivo
Procedure, shortened: (§1)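 Dogs were dosed IV at 1 mg/kg and PO at 5 mg/kg; one compound was given 2.3 mg/kg IV and 7.8 mg/kg oral. Values are means of at least three animals, or two animals where no SD is given.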

[5] = Inhibition of CYP450; format: ADME
[6] = Metabolic stability in rat liver microsomes assessed as half life; format: ADME, Microsome
Mus musculus [7] = assay: Oral bioavailability in CD1 mouse at 1.6 mg/kg; format: ADME, organism-based; details: in vivo
[8] = Tmax in CD1 mouse at 5 mg/kg, po; details: in vivo
[9] = Volume of distribution at steady state in dog at 2.3 mg/kg, iv; format: ADME, organism-based, Canis lupus familiaris; parameters: dose 2.3 mg/kg, route intravenous; details: in vivo, read-out: Vdss; procedure, shortened: as §1
[10] = Cmax in CD1 mouse at 5 mg/kg, po; details: in vivo
[11] = Metabolic stability in human liver microsomes assessed as half life; format: ADME, Microsome
[12] = Cmax in dog at 7.8 mg/kg, po; format: ADME, organism-based, Canis lupus familiaris; parameters: dose 7.8 mg/kg, route oral; details: in vivo; procedure, shortened: as §1
[13] = Half life in dog at 2.3 mg/kg, iv; format: ADME, organism-based, Canis lupus familiaris; parameters: dose 2.3 mg/kg, route intravenous; details: in vivo; procedure, shortened: as §1
[14] = AUC in dog at 7.8 mg/kg, po; format: ADME, organism-based, Canis lupus familiaris; parameters: dose 7.8 mg/kg, route oral; details: plasma; procedure, shortened: as §1
[15] = Volume of distribution at steady state in CD1 mouse at 1.6 mg/kg, iv; format: ADME, organism-based; parameters: dose 1.6 mg/kg, route intravenous; details: in vivo, read-out: Vdss
Procedure, shortened: (§2)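 CD-1 mice were dosed IV at a nominal 1 mg/kg (actual 0.77 mg/kg or 1.6 mg/kg for some compounds) and PO at 5 mg/kg. Parameters were derived from mean drug concentration, N = 3 animals/time point.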

[16] = Half life in dog at 7.8 mg/kg, po; format: ADME, organism-based, Canis lupus familiaris; parameters: dose 7.8 mg/kg, route oral; details: in vivo; procedure, shortened: as §1
[17] = Clearance in dog at 2.3 mg/kg, iv; format: ADME, organism-based, Canis lupus familiaris; parameters: dose 2.3 mg/kg, route intravenous; details: in vivo; procedure, shortened: as §1
[18] = Stability in rat plasma after 3 hrs; format: ADME, cell-free; details: read-out: Stability
Procedure, shortened: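 Rat plasma incubation for 3 h; stability reported as percent of compound remaining.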

Mus musculus [19] = assay: Antiarrhythmic activity in calcium chloride-induced mouse arrhythmia model assessed as prolongation of time to conduct cardiac block at 1 to 30 mg/kg, po relative to control; format: functional, organism-based; details: Heart
Procedure, shortened: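 Compounds were given orally at 1–30 mg/kg to mice, which then received an intravenous CaCl2 infusion. The read-out was prolongation of time to conduction block versus control.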

[20] = Half life in CD1 mouse at 1.6 mg/kg, iv; format: ADME, organism-based; parameters: dose 1.6 mg/kg, route intravenous; details: in vivo; procedure, shortened: as §2
Mus musculus [21] = assay: Antiarrhythmic activity in calcium chloride-induced mouse arrhythmia model assessed as prolongation of time to conduct cardiac block at 10 pmol/kg, iv relative to control; format: functional, Heart
Procedure, shortened: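 Mice received an intravenous infusion of CaCl2 after IV test compound. The read-out was time to cardiac conduction block, expressed as percent increase over control. Values are means of at least three experiments with standard deviation.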

Mus musculus [22] = assay: AUC in CD1 mouse at 5 mg/kg, po; details: in vivo
[23] = Clearance in CD1 mouse at 1 mg/kg, iv; format: ADME, organism-based; parameters: dose 1 mg/kg, route intravenous; details: in vivo; procedure, shortened: as §2
[24] = AUC in CD1 mouse at 5 mg/kg, po; format: ADME, organism-based; parameters: dose 5 mg/kg, route oral; details: plasma; procedure, shortened: as §2
[25] = Half life in CD1 mouse at 5 mg/kg, po; format: ADME, organism-based; parameters: dose 5 mg/kg, route oral; details: in vivo; procedure, shortened: as §2
[26] = Tmax in CD1 mouse at 5 mg/kg, po; format: ADME, organism-based; parameters: dose 5 mg/kg, route oral; details: in vivo; procedure, shortened: as §2
[27] = Oral bioavailability in CD1 mouse at 5 mg/kg; format: ADME, organism-based; details: in vivo; procedure, shortened: as §2
[28] = Cmax in CD1 mouse at 5 mg/kg, po; format: ADME, organism-based; parameters: dose 5 mg/kg, route oral; details: in vivo; procedure, shortened: as §2
[29] = Volume of distribution at steady state in CD1 mouse at 1 mg/kg, iv; format: ADME, organism-based; parameters: dose 1 mg/kg, route intravenous; details: in vivo, read-out: Vdss; procedure, shortened: as §2
[30] = Half life in CD1 mouse at 1 mg/kg, iv; format: ADME, organism-based; parameters: dose 1 mg/kg, route intravenous; details: in vivo; procedure, shortened: as §2
[31] = Half life in dog at 5 mg/kg, po; format: ADME, organism-based, Canis lupus familiaris; parameters: dose 5 mg/kg, route oral; details: in vivo; procedure, shortened: as §1
[32] = Tmax in CD1 mouse at 0.77 mg/kg, po; format: ADME, organism-based; parameters: dose 0.77 mg/kg, route oral; details: in vivo
[33] = Volume of distribution at steady state in CD1 mouse at 0.77 mg/kg, iv; format: ADME, organism-based; parameters: dose 0.77 mg/kg, route intravenous; details: in vivo, read-out: Vdss; procedure, shortened: as §2
[34] = Cmax in CD1 mouse at 0.77 mg/kg, po; format: ADME, organism-based; parameters: dose 0.77 mg/kg, route oral; details: in vivo
[35] = AUC in dog at 5 mg/kg, po; format: ADME, organism-based, Canis lupus familiaris; parameters: dose 5 mg/kg, route oral; details: plasma; procedure, shortened: as §1
Canis familiaris [36] = assay: Half life in dog at 1 mg/kg, iv; format: ADME, organism-based, Canis lupus familiaris; parameters: dose 1 mg/kg, route intravenous; details: in vivo; procedure, shortened: as §1
[37] = Tmax in dog at 5 mg/kg, po; format: ADME, organism-based, Canis lupus familiaris; parameters: dose 5 mg/kg, route oral; details: in vivo
[38] = Cmax in dog at 5 mg/kg, po; format: ADME, organism-based, Canis lupus familiaris; parameters: dose 5 mg/kg, route oral; details: in vivo; procedure, shortened: as §1
Canis familiaris [39] = assay: Volume of distribution at steady state in dog at 1 mg/kg, iv; format: ADME, organism-based, Canis lupus familiaris; parameters: dose 1 mg/kg, route intravenous; details: in vivo; procedure, shortened: as §1
[40] = Oral bioavailability in dog at 5 mg/kg; format: ADME, organism-based, Canis lupus familiaris; details: in vivo; procedure, shortened: as §1
[41] = Half life in CD1 mouse at 0.77 mg/kg, iv; format: ADME, organism-based; parameters: dose 0.77 mg/kg, route intravenous; details: in vivo; procedure, shortened: as §2
Mus musculus [42] = assay: Antiarrhythmic activity in calcium chloride-induced mouse arrhythmia model assessed as prolongation of time to conduct cardiac block at 20 pmol/kg, iv relative to control; format: functional, Heart
Procedure, shortened: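 A medium-throughput IV screen in the mouse CaCl2 infusion arrhythmia model (n = 7–11). Time to conduction block was expressed as percent of saline control.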

[43] = Half life in CD1 mouse at 0.77 mg/kg, po; format: ADME, organism-based; parameters: dose 0.77 mg/kg, route oral; details: in vivo
Mus musculus [44] = assay: Oral bioavailability in CD1 mouse at 0.77 mg/kg; format: ADME, organism-based; details: in vivo
Mus musculus [45] = assay: AUC in CD1 mouse at 5 mg/kg, po; details: in vivo; remark: listed apart in the source

Voltage-gated inwardly rectifying potassium channel KCNH2, sequence (Q12809 whole entry): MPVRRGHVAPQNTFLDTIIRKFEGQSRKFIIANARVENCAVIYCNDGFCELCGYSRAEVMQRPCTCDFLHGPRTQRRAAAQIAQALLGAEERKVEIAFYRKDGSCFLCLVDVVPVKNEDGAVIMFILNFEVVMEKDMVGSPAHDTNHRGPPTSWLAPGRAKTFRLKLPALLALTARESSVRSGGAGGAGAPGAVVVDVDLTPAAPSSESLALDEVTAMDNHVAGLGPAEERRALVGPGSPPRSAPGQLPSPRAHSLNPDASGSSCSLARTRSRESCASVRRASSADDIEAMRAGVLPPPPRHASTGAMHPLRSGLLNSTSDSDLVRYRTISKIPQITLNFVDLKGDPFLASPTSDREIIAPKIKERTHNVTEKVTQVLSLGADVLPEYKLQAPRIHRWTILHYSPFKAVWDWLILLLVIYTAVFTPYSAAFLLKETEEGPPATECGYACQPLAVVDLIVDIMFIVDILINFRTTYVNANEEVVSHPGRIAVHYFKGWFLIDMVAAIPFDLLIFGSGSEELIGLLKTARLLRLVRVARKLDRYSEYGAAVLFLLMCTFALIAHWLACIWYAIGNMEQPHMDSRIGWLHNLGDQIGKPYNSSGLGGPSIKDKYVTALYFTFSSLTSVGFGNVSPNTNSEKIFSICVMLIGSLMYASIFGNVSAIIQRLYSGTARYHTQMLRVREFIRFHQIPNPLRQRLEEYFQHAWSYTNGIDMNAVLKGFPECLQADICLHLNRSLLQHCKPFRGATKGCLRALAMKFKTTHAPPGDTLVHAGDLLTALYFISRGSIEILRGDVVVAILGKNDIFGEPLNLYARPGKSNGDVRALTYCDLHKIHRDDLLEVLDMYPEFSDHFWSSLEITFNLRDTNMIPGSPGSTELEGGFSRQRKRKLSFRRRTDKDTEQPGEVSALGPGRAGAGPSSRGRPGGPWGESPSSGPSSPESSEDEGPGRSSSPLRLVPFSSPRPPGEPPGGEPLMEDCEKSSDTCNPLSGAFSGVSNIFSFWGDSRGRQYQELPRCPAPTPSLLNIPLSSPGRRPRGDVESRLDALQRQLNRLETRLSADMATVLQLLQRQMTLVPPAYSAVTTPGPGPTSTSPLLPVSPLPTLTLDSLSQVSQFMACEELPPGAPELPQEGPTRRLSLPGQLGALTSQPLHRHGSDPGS

SMILES: O=CNCC(=O)N1C[C@H](NC(=O)c2ccccc2)C[C@H]1C(=O)O
- Activity [1]: Not Active
- half-life [2]: 1.4 h
- Tmax [3]: 1.4 h
- bioavailability [4]: 13%
- Activity [5]: Not Active
- half-life [6]: > 0.5 h
- F (Mus musculus [7]): 2%
- Tmax [8]: 0.25 h
- Vd [9]: 0.4 L/kg
- Cmax [10]: 89 ng/mL
- half-life [11]: > 0.5 h
- Cmax [12]: 737 ng/mL
- half-life [13]: 1.5 h
- AUC [14]: 3820 ng·h/mL
- Vd [15]: 0.2 L/kg
- half-life [16]: 6.2 h
- clearance [17]: 5 mL/min/kg
- remaining at 3 h [18]: 100%
- Activity (Mus musculus [19]): Active
- half-life [20]: 0.4 h
- Activity (Mus musculus [21]): 170.4%
- AUC (Mus musculus [22]): 144 ng·h/mL

SMILES: NCC(=O)N1C[C@H](NC(=O)c2ccccc2)C[C@H]1C(=O)O [DANEGAPTIDE]
- half-life [31]: 4 h
- Tmax [32]: 0.5 h
- Vd [33]: 2.7 L/kg
- Cmax [34]: 26 ng/mL
- AUC [35]: 4790 ng·h/mL
- t1/2 (Canis familiaris [36]): 6.3 h
- Tmax [37]: 1.1 h
- Cmax [38]: 799 ng/mL
- Vdss (Canis familiaris [39]): 8 L/kg
- bioavailability [40]: 14%
- half-life [41]: 1.6 h
- Activity (Mus musculus [42]): 149.8%
- half-life [43]: 1.9 h
- remaining at 3 h [18]: 93%
- F (Mus musculus [44]): 6%
- AUC (Mus musculus [45]): 73 ng·h/mL
- Activity (Mus musculus [21]): 206.6%

SMILES: NCC(=O)N1C[C@H](NC(=O)c2ccccc2)C[C@H]1C(=O)N[C@@H]1CCOC1
- remaining at 3 h [18]: 100%
- Activity (Mus musculus [21]): 143.5%

SMILES: NCC(=O)N1C[C@H](NC(=O)c2ccccc2)C[C@H]1C(=O)NC1CCCC1
- remaining at 3 h [18]: 90%
- Activity (Mus musculus [21]): 110.6%

SMILES: CNC(=O)[C@@H]1C[C@@H](NC(=O)c2ccccc2)CN1C(=O)CN
- remaining at 3 h [18]: 87%
- Activity (Mus musculus [21]): 145%

Continued, in another order:

- remaining at 3 h [18]: 81%
SMILES: NCC(=O)N1C[C@H](NC(=O)c2ccccc2)C[C@H]1C(=O)NC1CCOCC1
- Activity (Mus musculus [21]): 99.4%

- Activity [5]: Not Active
- half-life [6]: > 0.5 h
- clearance [23]: 20 mL/min/kg
- AUC [24]: 305 ng·h/mL
- half-life [25]: 1.2 h
- Tmax [26]: 0.25 h
- half-life [11]: > 0.5 h
- bioavailability [27]: 7%
- Cmax [28]: 87 ng/mL
- Vd [29]: 0.6 L/kg
- remaining at 3 h [18]: 96%
- half-life [30]: 2.1 h
SMILES: NCC(=O)N1C[C@H](NC(=O)c2ccccc2)C[C@H]1C(=O)NC1CC1
- Activity [1]: Not Active
- Activity (Mus musculus [19]): Active
- Activity (Mus musculus [21]): 196%

- Activity [5]: Not Active
- half-life [6]: > 0.5 h
- clearance [23]: 58 mL/min/kg
- AUC [24]: 90 ng·h/mL
- half-life [25]: 1.6 h
- Tmax [26]: 0.25 h
- half-life [11]: > 0.5 h
- bioavailability [27]: 6%
- Cmax [28]: 44 ng/mL
- Vd [29]: 2 L/kg
- remaining at 3 h [18]: 100%
- half-life [30]: 0.9 h
SMILES: CC(C)NC(=O)[C@@H]1C[C@@H](NC(=O)c2ccccc2)CN1C(=O)CN
- Activity [1]: Not Active
- Activity (Mus musculus [19]): Active
- Activity (Mus musculus [21]): 162%

- remaining at 3 h [18]: 27%
SMILES: NCC(=O)N1C[C@H](NC(=O)c2ccccc2)C[C@H]1C(N)=O
- Activity (Mus musculus [21]): 193.2%
